# A selection: hits, their analogues and other compounds. The true share with any hit is near 10%.
# PMI act hi M6P: activators of human phosphomannose isomerase at near-saturating mannose 6-phosphate; coupled PMI enzyme assay, resazurin fluorescence, 20 min; stronger effect = higher value; 1 = untreated enzyme, 0 = substrate-free blank; P34949; activation factor at 20 µM; 190,000 compounds, 0.34% hits;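 active means activation factor of 2 or more at 20 µM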
# Target sequence (P34949 whole entry, looked up): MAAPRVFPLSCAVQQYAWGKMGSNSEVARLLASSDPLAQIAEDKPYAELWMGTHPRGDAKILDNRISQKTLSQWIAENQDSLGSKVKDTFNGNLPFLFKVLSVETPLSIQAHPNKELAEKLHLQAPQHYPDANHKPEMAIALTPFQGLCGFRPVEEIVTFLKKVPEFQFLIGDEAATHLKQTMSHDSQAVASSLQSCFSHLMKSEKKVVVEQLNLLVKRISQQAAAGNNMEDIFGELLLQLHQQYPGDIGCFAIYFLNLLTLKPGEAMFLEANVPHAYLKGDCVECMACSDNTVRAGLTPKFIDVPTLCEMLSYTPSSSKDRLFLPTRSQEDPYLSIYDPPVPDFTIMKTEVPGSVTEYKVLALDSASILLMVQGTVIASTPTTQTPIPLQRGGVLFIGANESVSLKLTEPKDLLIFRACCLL
#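 Test system: human phosphomannose isomerase with PGI, G6PDH, diaphorase coupling enzymes; Amount: PMI at 15 ng/mL final; Reagent: Mannose-6-phosphate 1.0 mM (near-saturating) plus 0.22 mM NADP+; Timing: 20 min, room temperature; Technique: resorufin fluorescence at Ex 544/Em 590 nm; Dosing: 20 µM single dose.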
# WT yeast gro inh: growth inhibition of WT yeast, mitochondrial fusion screen; mitochondrial fusion phenotypic screen, WT strain; inhibition, % at 10 µM; 190,000 compounds, 2.1% hits; in the data active means inhibition above about 58%; tested in S. cerevisiae
# Diaph act CS: activates diaphorase or chemically reduces, flagging diaphorase assay artifacts; Diaphorase/resazurin coupled assay, resorufin fluorescence, 16 min; stronger effect = higher value; 1 = vehicle wells, 0 = NADH-free wells; activation factor at 20 µM; 190,000 compounds, 0.005% hits;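 active means diaphorase activity raised at least twofold by the compound at 20 µM; inactive means activation factor below 2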
#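 Material: Clostridium kluyveri diaphorase, purified enzyme; Quantity: enzyme 0.07 U/mL final; Medium: HEPES pH 7.4 buffer with MgCl2 and Tween 20; Dosing: single compound dose of 20 µM, 1% DMSO final; Schedule: 16 min reaction at room temperature; Measured by: red resorufin fluorescence at 544/590 nm excitation/emission.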
# L major viab: reduces viability of Leishmania major promastigotes | resazurin fluorescence viability | inhibition, % at 10 µM | 200,000 compounds, 9% hits | AID 1063; in the data active means inhibition above about 50%;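 further: promastigotes grown with compound for 44 hours at 28 °C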
# PMI activator: increases human mannose-6-phosphate isomerase activity; P34949; purified human PMI, coupled resazurin fluorescence, 20 min; stronger effect = higher value; 1 = vehicle control, 0 substrate-free wells; activation factor at 20 µM; 190,000 compounds, 0.005% hits;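 active means activation factor of 2 or more at 20 µM, relative to plate controls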
# An asterisk follows results filed as active; . = no result given.
SMILES,PMI act hi M6P,WT yeast gro inh,Diaph act CS,L major viab,PMI activator
CNc1ccc(/C=C2\CSc3ccccc3C2=O)cc1[N+](=O)[O-],1,-7,0.9,99*,1.1
CC1(C)[C@H]2CC=C(CN3CCC(N4CCC(C(=O)N5CCCC5)CC4)CC3)[C@@H]1C2,1.1,-2,1,89*,1
CCOc1ccc(S(=O)(=O)N(C(=O)c2ccco2)c2cc3sc(=O)oc3c3ccccc23)cc1,1.2,3,0.7,97*,1.2
C=CCn1c(SCc2ccc(C#N)cc2)nnc1-c1ccc(C)cc1,1,7,0.9,78*,1
CCOC(=O)C1(CCc2ccccc2)CCN(Cc2ccc(O)cc2)CC1,1,14,0.9,95*,1
Cc1c(Cl)cccc1-n1c(SCC(=O)NCc2ccccc2Cl)nnc1-c1ccncc1,1.1,-30,1,100*,1
CN(C(=O)CCc1nc(-c2ccccc2F)no1)c1ccccc1,1,20,0.9,2,1
Cc1cc(Cl)c(OCCOCCN2CCCCC2)c(Br)c1,1.3,-3,0.9,97*,1.2
COc1ccc(-c2nc(NC(=O)C3CCN(c4nc5ccccc5o4)CC3)sc2C)cc1,0.9,22,0.6,79*,0.7
CC1=C(C(=O)c2ccccc2)C(c2ccc(OC(F)F)cc2)NC(=S)N1 (stereo not drawn),1.1,0,0.9,24,1.2
C=CCNC(=O)c1ccc(OC2CCN(S(=O)(=O)N(C)C)CC2)cc1,0.9,-17,0.9,-4,0.9
COc1ccc(C(C)=O)cc1CSc1nc2ccccc2c(=O)n1-c1ccccc1C,1,61*,0.8,78*,1
COc1ccccc1NC(=O)c1ccc(S(=O)(=O)N2CCCC2)cc1,0.9,0,0.8,12,0.8
CCCSc1nc(C)c2cc(C)cc(C)c2n1,0.9,54,0.8,-1,0.9
Cc1ccc(C)c(NS(=O)(=O)c2cc(C(=O)NCCC3=CCCCC3)ccc2C)c1,0.9,7,0.8,25,0.8
CNC(=O)COC(=O)c1cc(-c2ccccc2)nn1-c1ccccc1,1.1,5,1,10,1.1
CCOC(=O)Cn1c(=O)cc(C)c2cccc(C)c21,1,-5,1,-2,1
O=C(CSc1nnc2c(Cl)cc(Cl)cn12)N1CCN(S(=O)(=O)c2ccccc2)CC1,1,-3,0.9,4,1.1
Cc1noc(C)c1COc1cccc(C(=O)Nc2ccc3c(c2)OCO3)c1,1,7,0.9,8,1
O=C(O)c1ccccc1-c1ccccc1C(=O)Nc1ccccc1,1,7,1,-5,1
N#Cc1c(N)c(C#N)c(-c2ccc3c(c2)OCO3)c2c1CCCC2,0.8,0,0.7,.,0.9
NC(=O)C1CCN(CC(=O)Nc2ccccc2Sc2ccc(Cl)cc2)CC1,0.9,-25,0.9,93*,0.8
CCOC(=O)C1(CCc2ccccc2)CCN(Cc2nccn2CC)CC1,1,22,0.9,31,0.9
CCc1ccccc1NC(=O)CSc1nc2n[nH]c(C)c2c(=N)n1-c1ccc(OC)cc1,1,24,0.9,14,1
Cc1ccc(N2C(=O)NC(C(F)(F)F)(C(F)(F)F)C3=C2CC(C)(C)CC3=O)cc1,0.9,-4,0.9,51*,1
SMILES,PMI act hi M6P,WT yeast gro inh,Diaph act CS,L major viab,PMI activator
Cc1cc(Cl)c(OCCOCCN2CCCC(C)C2)c(Br)c1 (stereo not drawn),1.1,24,0.9,99*,1
CC1CC(C)CN(C(=O)/C=C/c2ccc([N+](=O)[O-])s2)C1 (stereo not drawn),0.8,-40,0.8,98*,1
Cc1cc(C)cc(NC(=S)NCCSc2ccc(Cl)cc2)c1,1,81*,0.9,16,1.1
Cc1ccc(CNC(=O)/C=C/c2ccc(S(=O)(=O)NCc3ccco3)cc2)cc1,1,-3,0.9,78*,1
COc1ccc(NC(=O)c2ccc3c(c2)OCO3)cc1Cl,1,7,0.8,-2,1
N=C1C(c2ccccc2)=C(O)CN1c1cccc2ccccc12,1,-5,0.9,3,0.9
O=C(c1ccc(S(=O)(=O)N2CCCCCC2)cc1)N(c1ccccn1)C1CCCCC1,1,0,0.9,56*,1.1
COc1ccc(CCN(C(=O)C(F)(F)F)C(C(=O)NC2CCCC2)c2cccs2)cc1 (stereo not drawn),1,32,0.9,62*,1
Cc1cccc(-c2cc3nc4c(c(N5CCC6(CC5)OCCO6)n3n2)CCCC4)c1,.,.,.,65*,.
O=C(NCC(c1cccnc1)N1CCOCC1)c1cccc(Cl)c1 (stereo not drawn),1,14,0.9,32,1
CC(=O)Oc1ccc(N(C(C)=O)S(=O)(=O)c2ccc(C)c([N+](=O)[O-])c2)cc1,0.8,-2,0.9,30,0.9
Cc1cc(Nc2cccc(Cl)c2)nc(NCc2ccccc2)n1,0.9,97*,0.9,100*,0.8
COc1cc(CN2CCCC(CO)(Cc3ccccc3C)C2)cc2c1OCO2 (stereo not drawn),1,6,0.9,69*,0.9
COc1ccc(Nc2c3c(nc4c(-c5ccccc5)c(C)nn24)CCC3)cc1,0.8,62*,0.8,29,0.9
Cc1nc2ccccc2nc1N1CCOCC1,1,-4,0.9,-1,0.9
C=CCOC(=O)C1=C[C@H](C2CCCCC2)[C@@H](CCCO)[C@H](OCC)O1,1,0,0.8,3,0.8
CN(C)c1oc(-c2ccccc2Cl)nc1P(=O)(c1ccccc1)c1ccccc1,1,40,0.9,96*,0.9
COC(=O)c1ccc(-n2c(C)cc(-c3csc(NC(=O)c4ccc(S(=O)(=O)N(C)C)cc4)n3)c2C)cc1,1,-2,0.8,57*,0.9
O=C(O)Cc1cn(Cc2ccc(F)cc2)c2ccccc12,1.1,3,0.9,-11,1.1
O=C(CN1CCCCCCC1)N/N=C/c1ccccc1F,1.1,6,1,52*,1.2
CCOc1ccc2c(c1)ncn2Cc1ccccc1,1.1,15,1,13,1.1
Cc1c(Cl)cccc1NC(=O)Cc1ccc([N+](=O)[O-])cc1,1,8,1,5,1.1
Cc1ccc2[nH]c3c(c2c1)CN(C(=O)CN1CCN(c2ccccc2F)CC1)CC3,0.8,31,0.9,23,1.1
CCC(=O)NC(c1ccc(OC)c(OC)c1)c1cc(Cl)c2cccnc2c1O (stereo not drawn),0.6,-8,0.8,90*,0.9
CCN(CC)C(=O)c1sc(NC(=O)Cc2ccccc2)c(C#N)c1C,1.1,14,1,-4,1
CCN1CCN(C(=S)c2ccc(SC)cc2)CC1,1,1,0.9,91*,0.9

# High-throughput results from PubChem BioAssay.
